Runt-CBFb FRET = blocks binding of human RUNX1 Runt domain to CBFb | Q01196+Q13951 | Cerulean-Runt/Venus-CBFb FRET ratio 530/480, 1 h | inhibition, % at 20 µM | 220,000 compounds, 0.46% hits | AID 1496;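 active = inhibition over about 50% at 20 µM in the single-dose screen, limit read from the data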;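 also: 0% = DMSO wells and 100% = excess unlabeled CBFb competitor control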
Target sequence (Q01196 whole entry, looked up, the tested form may be a part): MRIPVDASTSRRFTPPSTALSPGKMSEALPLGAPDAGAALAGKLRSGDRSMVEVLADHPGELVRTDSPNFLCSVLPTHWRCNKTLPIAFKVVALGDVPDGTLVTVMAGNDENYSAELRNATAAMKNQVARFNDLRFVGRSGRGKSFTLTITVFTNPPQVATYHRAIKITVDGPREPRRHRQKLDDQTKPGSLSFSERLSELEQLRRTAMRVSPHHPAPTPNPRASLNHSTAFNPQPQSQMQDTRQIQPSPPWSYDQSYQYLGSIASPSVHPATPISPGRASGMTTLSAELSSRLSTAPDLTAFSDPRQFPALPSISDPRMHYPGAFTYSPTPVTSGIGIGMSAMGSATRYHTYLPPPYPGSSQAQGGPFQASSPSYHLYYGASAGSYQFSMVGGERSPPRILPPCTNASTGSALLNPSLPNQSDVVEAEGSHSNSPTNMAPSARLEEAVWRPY
Target sequence (Q13951 whole entry, looked up, the tested form may be a part): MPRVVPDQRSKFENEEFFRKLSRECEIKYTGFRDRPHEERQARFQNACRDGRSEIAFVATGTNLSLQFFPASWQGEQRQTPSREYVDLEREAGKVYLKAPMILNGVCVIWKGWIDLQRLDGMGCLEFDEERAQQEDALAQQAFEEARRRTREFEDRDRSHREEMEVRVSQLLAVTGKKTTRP
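test system = Cerulean-tagged RUNX1 Runt domain (FRET donor) fusion protein | reagent = Venus-CBFb binding partner, 100 nM | incubation = protein complex preformed 1 h, compound exposure 1 h, room temperature, dark | detection = FRET fluorescence | read-out basis = loss of energy transfer signal | controls = 5 µM unlabeled CBFb as full-inhibition high control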
Runt-SMMHC FRET = blocks binding of human RUNX1 Runt domain to CBFb-SMMHC | Cerulean-Runt/Venus-CBFb-SMMHC FRET ratio 530/480, 1 h | inhibition, % at 20 µM | 220,000 compounds, 0.74% hits | Q01196+Q13951;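 active = mean inhibition across duplicate retests at 20 µM reaching about 50%, limit read from the data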;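 also: 0% = DMSO wells and 100% = wells with excess untagged CBFb-SMMHC; inhibitors lower the FRET ratio by blocking Runt binding to CBFb-SMMHC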
RanGTP-Imp inh = inhibitors of RanGTP-importin-beta interaction, primary screen, biochemical, FRET, CFP-Ran, YFP-importin-beta, homogeneous; cell-free CFP-Ran/YFP-importin-beta FRET ratio; inhibition, % (no concentration beside the values); 300,000 compounds, 1.1% hits; AID 2216;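 active = more than half of the replicate wells show a fall in the fluorescence ratio signal beyond about 16%, limit read from the data, passing the limit was not always enough; inconclusive = exactly half of the replicate wells pass the set limit; inactive = fewer than half of replicates pass the limit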;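 also: 0% = DMSO wells and 100% = Ran loaded with GDP instead of GTP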
Hck-Nef inh = inhibitors of human Hck kinase activated by Nef; P08631; Recombinant Hck-YEEI plus Nef, Z-Lyte FRET kinase assay; inhibition, % at 20 µM; 220,000 compounds, 0.68% hits; AID 463187;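 active = Hck-Nef kinase inhibition above about 50%, limit read from the data; inactive = inhibition below that limit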;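 also: 0% = DMSO with Hck plus Nef and 100% = Hck alone without Nef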
Tb hexokinase = blocks Trypanosoma brucei hexokinase 1 activity | recombinant TbHK1, G6PDH-coupled NADH A340 | inhibition, % at 10 µM | 220,000 compounds, 0.11% hits;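 active = inhibition of 50% or more in the single-dose primary screen; inactive = inhibition below 50%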
An asterisk follows results filed as active. The list is not random: actives were taken first. Their share in the collection is about 1.9%.

Screening COc1ccc(Nc2c3c(nc4ccccc24)CCC3)cc1 returned RanGTP-Imp inh 8.
Screening CS(=O)(=O)Nc1nnc(CCc2ccccc2)s1 returned RanGTP-Imp inh 0.
`Cc1cccn2c(=O)c3cc(C(=O)NCc4cccnc4)c(=N)n(CC4CCCO4)c3nc12` (centres undefined) gave RanGTP-Imp inh 180*.
For O=c1cc(-c2cccs2)oc2ccc(Cl)cc12 the results were Runt-CBFb FRET -3, Runt-SMMHC FRET -5, RanGTP-Imp inh -3, Hck-Nef inh -2 and Tb hexokinase -13.
Screening COCCNC(=O)c1cc2c(=O)n3cccc(C)c3nc2n1C returned Runt-CBFb FRET 2, Runt-SMMHC FRET 11 and RanGTP-Imp inh -3.
`Nc1ccc2c(C(F)(F)F)cc(=O)oc2c1` gave Runt-CBFb FRET 18, Runt-SMMHC FRET 61*, RanGTP-Imp inh 57*, Hck-Nef inh 0 and Tb hexokinase -19.
`CC(C)N1CCc2c(sc(NC(=O)CCS(=O)(=O)c3ccccc3)c2C#N)C1` gave RanGTP-Imp inh 169*.
For N#Cc1nc(-c2ccco2)oc1NCCc1ccccc1 the results were Runt-CBFb FRET 0, Runt-SMMHC FRET 0, RanGTP-Imp inh 2, Hck-Nef inh 0 and Tb hexokinase -16.
Screening N=c1c(S(=O)(=O)c2ccc(Cl)cc2)cc2c(=O)n3ccccc3nc2n1CC1CCCO1 (centres undefined) returned RanGTP-Imp inh 112*.
For Cc1ccc2c(c1)C1C=CCC1C(C(=O)O)N2 (centres undefined) the results were Runt-CBFb FRET 2, Runt-SMMHC FRET 10, RanGTP-Imp inh 2, Hck-Nef inh 8 and Tb hexokinase 16.
Screening COc1cc(/C=C(\CC(=O)O)c2nc3ccccc3s2)cc(OC)c1O returned Runt-CBFb FRET 11, Runt-SMMHC FRET -40, RanGTP-Imp inh -1, Hck-Nef inh 2 and Tb hexokinase -31.
Cc1cccc(OCC(=O)NC(Cc2c[nH]c3ccccc23)C(=O)O)c1C (centres undefined) was read as Runt-CBFb FRET -3, Runt-SMMHC FRET 0, RanGTP-Imp inh 8, Hck-Nef inh 8 and Tb hexokinase -4.
COc1ccccc1N1CCN(C2CCCN(C(=O)Cn3cccn3)C2)CC1 (centres undefined) was read as RanGTP-Imp inh -3.
Screening NC(=O)c1ccc(NC(=O)COC(=O)c2c3c(nc4ccccc24)/C(=C\c2cccs2)CCC3)cc1 returned Runt-CBFb FRET -21, Runt-SMMHC FRET -16, RanGTP-Imp inh 16*, Hck-Nef inh 17 and Tb hexokinase -15.
Screening Cc1c(Br)c(=O)oc2c(C)c(O)ccc12 returned Runt-CBFb FRET 48, Runt-SMMHC FRET 73*, RanGTP-Imp inh 33*, Hck-Nef inh 39 and Tb hexokinase -7.
COC(=O)C1=CN(Cc2ccc(OC)cc2)C=C(C(=O)OC)C1c1ccsc1 was read as Runt-CBFb FRET 68*, Runt-SMMHC FRET 134*, RanGTP-Imp inh inconclusive, Hck-Nef inh 7 and Tb hexokinase -3.
`COc1ccc(N=Cc2nc(-c3ccco3)oc2O)cc1` gave Runt-CBFb FRET 1, Runt-SMMHC FRET 5, RanGTP-Imp inh 20*, Hck-Nef inh -1 and Tb hexokinase -17.
CCOC(=O)C1=C(COC(=O)c2ccc(OC)c(OC)c2OC)NC(=O)NC1C (centres undefined) was read as RanGTP-Imp inh 6.
For Cc1ccccc1-n1nc2c(c1NC(=O)c1cc3ccccc3oc1=O)CS(=O)(=O)C2 the results were Runt-CBFb FRET 10, Runt-SMMHC FRET 39, RanGTP-Imp inh 17*, Hck-Nef inh 1 and Tb hexokinase 5.
`COc1ccc(-c2nnc(S/C(=C/c3ccc(Cl)cc3)C(=O)O)o2)cc1` gave Runt-CBFb FRET 3, Runt-SMMHC FRET -4, RanGTP-Imp inh inconclusive, Hck-Nef inh 25 and Tb hexokinase -8.
For O=C(CSc1ccc(F)cc1)Nc1ccc(C2SCCS2)cc1 the results were Runt-CBFb FRET -1, Runt-SMMHC FRET -5, RanGTP-Imp inh 1, Hck-Nef inh 4 and Tb hexokinase -5.
CCCN1CCc2c(sc(NC(=O)CCS(=O)(=O)c3ccccc3)c2C(=O)OC)C1 was read as RanGTP-Imp inh 155*.
For CC1(C)C2CCC1(CS(=O)(=O)Nc1ccc(S(=O)(=O)N3CCCCC3)cc1)C(=O)C2 (centres undefined) the results were Runt-CBFb FRET -2, Runt-SMMHC FRET 4, RanGTP-Imp inh 5, Hck-Nef inh 1 and Tb hexokinase 1.
O=C(/C=C/Nc1nccs1)C(F)(F)Cl was read as Runt-CBFb FRET 45, Runt-SMMHC FRET 71*, RanGTP-Imp inh -4, Hck-Nef inh -1 and Tb hexokinase -5.
Screening Cc1cccc(-n2c(O)c(C=Nc3cc(O)ccc3C)c3ccccc3c2=O)n1 returned Runt-CBFb FRET -24, Runt-SMMHC FRET -30, RanGTP-Imp inh -2, Hck-Nef inh 0 and Tb hexokinase -8.
For CCc1c(C)c(C#N)c2[nH]c3ccccc3n2c1=S the results were Runt-CBFb FRET 15, Runt-SMMHC FRET 84*, RanGTP-Imp inh 10, Hck-Nef inh -152 and Tb hexokinase 4.
Screening Cc1cccn2c(=O)c3cc(C(=O)NCC4CCCO4)c(=N)n(CCN4CCOCC4)c3nc12 (centres undefined) returned Runt-CBFb FRET 125*, Runt-SMMHC FRET 79*, RanGTP-Imp inh 106*, Hck-Nef inh 12 and Tb hexokinase -6.
`COc1cccc(CNC(=O)C2CCC(=O)N(C3CC3)C2)c1OC` (centres undefined) gave RanGTP-Imp inh 1.
CCc1ccc(C2=CC(c3cc(Br)ccc3F)n3ncnc3N2)cc1 (centres undefined) was read as Runt-CBFb FRET -1, Runt-SMMHC FRET 75*, Hck-Nef inh 0 and Tb hexokinase -6.
COc1cccc(C(=O)Nc2nnc(-c3ccccc3)s2)c1 was read as RanGTP-Imp inh 2.
CCOC(=O)c1c(Nc2ccccc2)sc(/C=C2\C=Nc3ccccc32)c1O was read as Runt-CBFb FRET -48, Runt-SMMHC FRET -50, RanGTP-Imp inh 43*, Hck-Nef inh 1 and Tb hexokinase -13.
For Cc1ccc(Cn2c(=N)c(C#N)cc3c(=O)n4cccc(C)c4nc32)cc1 the results were RanGTP-Imp inh 63*, Hck-Nef inh 21 and Tb hexokinase 3.
Screening COc1ccc(Br)cc1C1NC(=O)c2c(sc3c2CCN(C)C3)N1 (centres undefined) returned Runt-CBFb FRET 113* and Runt-SMMHC FRET 65*.
For O=C(CSc1cccc[n+]1[O-])NN(c1ccccc1)c1ccccc1 the results were Runt-CBFb FRET -3, Runt-SMMHC FRET 2, RanGTP-Imp inh 3, Hck-Nef inh 2 and Tb hexokinase -9.
Screening Nc1ccc(S(=O)(=O)Nc2nc3ccccc3o2)cc1 returned RanGTP-Imp inh 3.
COc1ccccc1NC(=O)/C(=C/c1cccc([N+](=O)[O-])c1)c1ccccc1 was read as Runt-CBFb FRET 0, Runt-SMMHC FRET 4, RanGTP-Imp inh -2, Hck-Nef inh 2 and Tb hexokinase 23.
Screening COc1cc(C=C(c2nc3ccccc3s2)c2nc3ccccc3s2)cc(OC)c1O returned Runt-CBFb FRET 26, Runt-SMMHC FRET 2, RanGTP-Imp inh 36*, Hck-Nef inh -1 and Tb hexokinase -7.
`O=c1[nH]c(=S)[nH]c2c1C(c1ccc(Br)cc1)c1c([nH]c(=S)[nH]c1=O)O2` gave RanGTP-Imp inh 0.

Compound activity: PubChem, several laboratories
